How the values were obtained:
[1] = Cellular uptake in HSV1-tk gene overexpressing RG2TK+ cells assessed per 10^6 cells at 0.2 MBq after 2 hrs; type: ADME; settings: rat
Summary of the method: (§1)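 RG2 rat glioma cells transduced with HSV1-tk (kept in G418 250 mg/L), 5 × 10^5 cells/well, grown 24 h, then incubated at 37 °C in serum-free medium with ~0.02 MBq [125I]FIAU or ~0.2 MBq 18F-tracer. Sampled at 5–120 min. After cold PBS washes and trypsinization, cell-bound activity was gamma counted and normalized to viable (trypan blue) cells and to total dose. Mean ± S.D., ≥3 experiments in duplicate.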

[2] = Lipophilicity, log P at pH 7.4; type: physicochemical; settings: buffer
Summary of the method: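 Radiolabelled nucleoside (20 μL in water) was partitioned between 3 g 1-octanol and 3 g 0.1 M NaH2PO4 buffer, pH 7.4. The mixture was vortexed 3 min at room temperature, then centrifuged 5 min. Weighed 0.5 g samples of each layer were gamma counted, and the octanol layer was repartitioned until values were consistent. log P was taken as the log of the ratio of cpm/g octanol to cpm/g buffer. Triplicate, repeated three times.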

RG2 [3] = assay: Cellular uptake in RG2 cells assessed per 10^6 cells at 0.2 MBq after 2 hrs; type: ADME, cell-based; settings: rat, rg2, 2 h
Summary of the method: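 Wild-type RG2 rat glioma monolayers (5 × 10^5 cells/well, 24 h growth) were incubated at 37 °C in 0.5 mL serum-free medium with about 0.2 MBq (5 μCi) of 18F-labelled nucleoside (SA 18.5–925 GBq/μmol). After 2 h they were washed with cold PBS, trypsinized and viable cells counted by trypan blue. Gamma counts (400–1600 keV) were normalized to viable cell number and to total activity, expressed as % per 10^6 cells. Three or more experiments, each in duplicate.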

RG2 [4] = assay: Selectivity index, ratio of cellular uptake in HSV1-tk gene overexpressing RG2TK+ cells to cellular uptake in RG2 cells; type: functional, Rattus norvegicus
Summary of the method: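 Tracer uptake measured in parallel in HSV1-tk-transduced RG2TK+ and wild-type RG2 glioma cells: 37 °C, serum-free medium, ~0.2 MBq 18F-tracer. Activity was gamma counted and normalized to viable cells and dose. The index is the average ratio of accumulation in RG2TK+ to accumulation in RG2.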

[5] = Inhibition of [125I]FIAU uptake in RG2TK+ cells overexpressing HSV1-tk gene; type: functional, cell-based; settings: Rattus norvegicus
Summary of the method: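 HSV1-tk-expressing RG2TK+ glioma cells incubated 2 h with [125I]FIAU plus inhibitor at 0–300 μM. Cell-associated radioactivity measured. IC50 is the concentration giving 50% inhibition of [125I]FIAU uptake; mean ± S.D. of at least three experiments in duplicate.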

RG2 [6] = assay: Cytotoxicity against RG2 cells after 72 hrs by MTT assay; type: cell-based; settings: rat, rg2, 72 h
Summary of the method: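 RG2 cells were seeded at 1.5 × 10^3/well, left overnight, then exposed to drug at 0.001–1000 μmol/L in culture medium, in quadruplicate, for 72 h at 37 °C. MTT (1 mg/mL) was added for 3 h and the formazan dissolved in DMSO. Absorbance was read at 490 nm with a 650 nm reference, blank subtracted, and growth given as % of untreated control. CC50 was taken as mean of three experiments.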

[7] = Cytotoxicity against HSV1-tk gene overexpressing RG2TK+ cells after 72 hrs by MTT assay; type: cell-based; settings: rat
Summary of the method: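 RG2TK+ cells (HSV1-tk-transduced rat glioma) seeded at 1.5 × 10^3 cells/well overnight, then exposed to drug at 0.001–1000 μmol/L in quadruplicate for 72 h at 37 °C. MTT (1 mg/mL) added for 3 h; formazan dissolved in DMSO and read at 490 nm (650 nm reference). Blanks subtracted; growth given as % of untreated control. CC50 reported as mean ± S.E.M. of three experiments in duplicate.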

[8] = Cellular uptake in HSV1-tk gene overexpressing RG2TK+ cells assessed per 10^6 cells at 0.02 MBq after 2 hrs; type: ADME; settings: rat; summary of the method: as §1
RG2 [9] = assay: Cellular uptake in RG2 cells assessed per 10^6 cells at 0.02 MBq after 2 hrs; type: ADME, cell-based; settings: rat, rg2, 2 h
Summary of the method: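 Wild-type RG2 rat glioma monolayers (5 × 10^5 cells/well, grown 24 h at 37 °C in DMEM, 10% FBS) washed with warm PBS, then incubated at 37 °C in 0.5 mL serum-free medium with about 0.02 MBq [125I]FIAU (SA 2,200 Ci/mmol). After 2 h, cells were washed with cold PBS, trypsinized and counted for viability by trypan blue. Cell-associated gamma counts were normalized to viable cells and to activity added, given as % per 10^6 cells. Three or more experiments, each in duplicate.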

SMILES: O=c1[nH]c(=O)n([C@H]2C[C@H](O)[C@@H](CO)O2)cc1CCCC[18F]
- Drug uptake [1]: 8.4%
- logD [2]: -0.24
- Drug uptake (RG2 [3]): 0.59%
- Ratio (RG2 [4]): 14.9

SMILES: O=c1[nH]c(=O)n([C@@H]2O[C@H](CO)[C@@H](O)[C@@H]2F)cc1CCC[18F]
- Drug uptake [1]: 1.9%
- logD [2]: -0.12
- Drug uptake (RG2 [3]): 0.38%
- Ratio (RG2 [4]): 5

SMILES: O=c1[nH]c(=O)n([C@@H]2O[C@H](CO)[C@@H](O)[C@@H]2F)cc1CCCCC[18F]
- Drug uptake [1]: 1.2%
- logD [2]: 0.74
- Drug uptake (RG2 [3]): 0.24%
- Ratio (RG2 [4]): 5.5

SMILES: O=c1[nH]c(=O)n([C@@H]2O[C@H](CO)[C@@H](O)[C@@H]2F)cc1CCCF
- IC50 [5]: 51.2 µM
- CC50 (RG2 [6]): 121 µM
- CC50 [7]: 209 µM

SMILES: O=c1[nH]c(=O)n([C@@H]2O[C@H](CO)[C@@H](O)[C@@H]2F)cc1CCCCF
- IC50 [5]: 23 µM
- CC50 (RG2 [6]): 355 µM
- CC50 [7]: 346 µM

SMILES: O=c1[nH]c(=O)n([C@@H]2O[C@H](CO)[C@@H](O)[C@@H]2F)cc1[125I]
- Drug uptake [8]: 29.4%
- logD [2]: 0.05
- Drug uptake (RG2 [9]): 3.4%
- Ratio (RG2 [4]): 9.9

SMILES: O=c1[nH]c(=O)n([C@H]2C[C@H](O)[C@@H](CO)O2)cc1CCCF
- IC50 [5]: 7.6 µM
- CC50 (RG2 [6]): > 450 µM
- CC50 [7]: > 1000 µM

SMILES: O=c1[nH]c(=O)n([C@H]2C[C@H](O)[C@@H](CO)O2)cc1CCCCF
- IC50 [5]: 34.5 µM
- CC50 (RG2 [6]): > 800 µM
- CC50 [7]: > 800 µM

SMILES: O=c1[nH]c(=O)n([C@H]2C[C@H](O)[C@@H](CO)O2)cc1CCCCC[18F]
- Drug uptake [1]: 4.4%
- logD [2]: 0.23
- Drug uptake (RG2 [3]): 0.23%
- Ratio (RG2 [4]): 19.9

SMILES: O=c1[nH]c(=O)n([C@H]2C[C@H](O)[C@@H](CO)O2)cc1CCC[18F]
- Drug uptake [1]: 8.2%
- logD [2]: -0.57
- Drug uptake (RG2 [3]): 0.41%
- Ratio (RG2 [4]): 20.5

SMILES: O=c1[nH]c(=O)n([C@@H]2O[C@H](CO)[C@@H](O)[C@H]2F)cc1/C=C/[123I]
- logD [2]: 1.22

SMILES: O=c1[nH]c(=O)n([C@@H]2O[C@H](CO)[C@@H](O)[C@@H]2F)cc1CCCCCF
- IC50 [5]: 22.9 µM
- CC50 (RG2 [6]): > 1000 µM
- CC50 [7]: 375 µM

SMILES: O=c1[nH]c(=O)n([C@@H]2O[C@H](CO)[C@@H](O)[C@@H]2F)cc1/C=C/[123I]
- logD [2]: 1.24

SMILES: O=c1[nH]c(=O)n([C@@H]2O[C@H](CO)[C@@H](O)[C@@H]2F)cc1CCCC[18F]
- Drug uptake [1]: 3.7%
- logD [2]: 0.27
- Drug uptake (RG2 [3]): 0.66%
- Ratio (RG2 [4]): 7.8

SMILES: O=c1[nH]c(=O)n([C@H]2C[C@H](O)[C@@H](CO)O2)cc1CCCCCF
- IC50 [5]: 36.8 µM
- CC50 (RG2 [6]): > 750 µM
- CC50 [7]: > 650 µM

SMILES: O=c1[nH]c(=O)n([C@@H]2O[C@H](CO)[C@@H](O)[C@@H]2F)cc1I [FIALURIDINE]
- IC50 [5]: 0.7 µM
- CC50 (RG2 [6]): 80 µM
- CC50 [7]: 0.79 µM

SMILES: Nc1nc(O)c2ncn(COC(CO)CO)c2n1 [GANCICLOVIR]
- CC50 (RG2 [6]): 377 µM
- CC50 [7]: 5.86 µM
